# Measured values from ChEMBL document CHEMBL5661979, “Pharmacological inhibition of BMK1 suppresses tumor growth through promyelocytic leukemia protein” (Cancer Cell, 2010).
# Columns and labels:
# Type in all cases: subcellular
# [1] = target: T1, Serine/threonine-protein kinase Sgk3 (Homo sapiens, UniProt Q96BR1); test: Inhibition of SGK3 K2 site in human HeLa cells lysate pre incubated for 15 mins followed by ATP acyl phosphate probe addition and measured after 10 mins by LC-MS/MS analysis
# T1 sequence (Q96BR1 whole entry): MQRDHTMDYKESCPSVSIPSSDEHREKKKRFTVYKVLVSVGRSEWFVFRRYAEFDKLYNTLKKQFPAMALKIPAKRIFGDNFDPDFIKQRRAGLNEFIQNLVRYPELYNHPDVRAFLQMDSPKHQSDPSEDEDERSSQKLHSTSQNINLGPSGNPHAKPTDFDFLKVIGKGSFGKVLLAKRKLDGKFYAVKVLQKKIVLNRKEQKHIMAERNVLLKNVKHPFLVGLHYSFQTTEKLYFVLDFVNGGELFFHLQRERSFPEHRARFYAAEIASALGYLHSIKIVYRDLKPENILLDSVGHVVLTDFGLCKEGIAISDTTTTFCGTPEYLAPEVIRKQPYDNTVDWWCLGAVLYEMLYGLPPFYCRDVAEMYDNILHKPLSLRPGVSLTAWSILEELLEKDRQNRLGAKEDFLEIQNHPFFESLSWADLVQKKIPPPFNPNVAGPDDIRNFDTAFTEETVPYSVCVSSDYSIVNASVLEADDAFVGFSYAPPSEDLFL
# [2] = target: Serine/threonine-protein kinase A-Raf (Homo sapiens, UniProt P10398); test: Inhibition of ARAF in human HeLa cells lysate pre incubated for 15 mins followed by ATP acyl phosphate probe addition and measured after 10 mins by LC-MS/MS analysis
# Method in brief: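 KiNativ-type profiling in HeLa lysate (5 mg/mL total protein). Lysate preincubated 15 min with inhibitor at 50, 10, 2, 0.8 or 0 μM, then ATP or ADP acylphosphate probe added (5 μM final) for 10 min. Reaction stopped with urea and analysed by targeted MS, using up to four fragment ions per kinase peptide-probe conjugate. % inhibition calculated against untreated lysate. Duplicate reactions.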
# [3] = target: T2, Serine/threonine-protein kinase Nek9 (Homo sapiens) (UniProt Q8TD19); test: Inhibition of NEK9 in human HeLa cells lysate at 2 uM pre incubated for 15 mins followed by ADP acyl phosphate probe addition and measured after 10 mins by LC-MS/MS analysis relative to control; settings: time 25.0 min
# T2 sequence (whole entry): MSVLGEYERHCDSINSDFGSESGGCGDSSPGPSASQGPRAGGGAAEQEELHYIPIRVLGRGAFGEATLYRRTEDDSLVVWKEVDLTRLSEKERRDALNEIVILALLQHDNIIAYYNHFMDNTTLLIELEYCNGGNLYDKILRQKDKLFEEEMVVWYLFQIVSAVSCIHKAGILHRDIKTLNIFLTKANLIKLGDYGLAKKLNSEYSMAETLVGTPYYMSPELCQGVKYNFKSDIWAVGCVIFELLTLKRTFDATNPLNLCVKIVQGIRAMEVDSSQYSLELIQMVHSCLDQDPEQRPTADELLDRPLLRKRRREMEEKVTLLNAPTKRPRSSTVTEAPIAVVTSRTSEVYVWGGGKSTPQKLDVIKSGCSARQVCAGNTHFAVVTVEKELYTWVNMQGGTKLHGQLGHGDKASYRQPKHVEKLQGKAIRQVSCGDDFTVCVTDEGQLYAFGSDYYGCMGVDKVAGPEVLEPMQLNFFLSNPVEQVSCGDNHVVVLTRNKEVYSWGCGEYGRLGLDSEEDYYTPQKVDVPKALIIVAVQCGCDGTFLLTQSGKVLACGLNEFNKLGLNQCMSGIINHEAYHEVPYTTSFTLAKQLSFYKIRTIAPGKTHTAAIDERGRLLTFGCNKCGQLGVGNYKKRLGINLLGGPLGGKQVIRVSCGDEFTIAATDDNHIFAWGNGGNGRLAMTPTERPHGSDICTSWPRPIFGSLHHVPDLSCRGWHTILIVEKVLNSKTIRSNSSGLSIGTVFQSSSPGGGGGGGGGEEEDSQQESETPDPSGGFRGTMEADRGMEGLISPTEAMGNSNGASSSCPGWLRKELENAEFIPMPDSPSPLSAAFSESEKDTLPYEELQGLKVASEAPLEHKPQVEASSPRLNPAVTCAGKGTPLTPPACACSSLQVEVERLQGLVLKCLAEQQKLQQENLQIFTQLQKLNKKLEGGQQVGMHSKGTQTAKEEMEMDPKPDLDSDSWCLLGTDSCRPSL
# [4] = target: T3, Scaffold protein ILK (Homo sapiens) (UniProt Q13418); test: Inhibition of ILK in human HeLa cells lysate at 10 uM pre incubated for 15 mins followed by ATP acyl phosphate probe addition and measured after 10 mins by LC-MS/MS analysis relative to control; settings: time 25.0 min
# T3 sequence (whole entry): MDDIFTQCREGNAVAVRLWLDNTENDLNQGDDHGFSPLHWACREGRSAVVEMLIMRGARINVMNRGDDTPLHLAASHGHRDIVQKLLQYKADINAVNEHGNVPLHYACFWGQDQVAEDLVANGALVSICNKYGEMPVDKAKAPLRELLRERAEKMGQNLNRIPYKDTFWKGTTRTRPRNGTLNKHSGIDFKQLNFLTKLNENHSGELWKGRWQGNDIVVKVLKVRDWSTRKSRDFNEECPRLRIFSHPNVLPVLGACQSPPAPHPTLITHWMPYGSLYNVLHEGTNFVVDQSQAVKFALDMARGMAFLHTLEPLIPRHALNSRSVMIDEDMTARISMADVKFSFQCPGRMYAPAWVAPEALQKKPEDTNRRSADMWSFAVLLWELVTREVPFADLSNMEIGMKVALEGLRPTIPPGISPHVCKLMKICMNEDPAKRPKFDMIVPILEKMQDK
# [5] = target: Microtubule-associated serine/threonine-protein kinase 3 (Homo sapiens, UniProt O60307); test: Inhibition of MAST3 in human HeLa cells lysate at 50 uM pre incubated for 15 mins followed by ATP acyl phosphate probe addition and measured after 10 mins by LC-MS/MS analysis relative to control; settings: time 25.0 min
# [6] = target: Protein kinase C iota type (Homo sapiens, UniProt P41743); test: Inhibition of PKCiota in human HeLa cells lysate pre incubated for 15 mins followed by ADP acyl phosphate probe addition and measured after 10 mins by LC-MS/MS analysis
# [7] = Inhibition of PKD1/2 in human HeLa cells lysate pre incubated for 15 mins followed by ATP acyl phosphate probe addition and measured after 10 mins by LC-MS/MS analysis
# [8] = target: MAP/microtubule affinity-regulating kinase 3 (Homo sapiens, UniProt P27448); test: Inhibition of MARK3 in human HeLa cells lysate pre incubated for 15 mins followed by ADP acyl phosphate probe addition and measured after 10 mins by LC-MS/MS analysis
# [9] = target: Serine/threonine-protein kinase Nek7 (Homo sapiens, UniProt Q8TDX7); test: Inhibition of NEK7 in human HeLa cells lysate at 50 uM pre incubated for 15 mins followed by ADP acyl phosphate probe addition and measured after 10 mins by LC-MS/MS analysis relative to control; settings: time 25.0 min
# Chain of Serine/threonine-protein kinase Nek7 (Q8TDX7 whole entry, looked up): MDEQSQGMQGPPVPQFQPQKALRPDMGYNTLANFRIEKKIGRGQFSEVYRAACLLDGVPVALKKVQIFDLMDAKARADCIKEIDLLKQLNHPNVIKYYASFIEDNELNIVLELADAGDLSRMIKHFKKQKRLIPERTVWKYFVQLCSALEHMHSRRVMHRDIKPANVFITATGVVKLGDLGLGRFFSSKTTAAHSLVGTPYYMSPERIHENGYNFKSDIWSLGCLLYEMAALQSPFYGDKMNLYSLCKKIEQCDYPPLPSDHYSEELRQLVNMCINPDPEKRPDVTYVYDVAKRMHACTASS
# Chain of MAP/microtubule affinity-regulating kinase 3 (P27448 whole entry): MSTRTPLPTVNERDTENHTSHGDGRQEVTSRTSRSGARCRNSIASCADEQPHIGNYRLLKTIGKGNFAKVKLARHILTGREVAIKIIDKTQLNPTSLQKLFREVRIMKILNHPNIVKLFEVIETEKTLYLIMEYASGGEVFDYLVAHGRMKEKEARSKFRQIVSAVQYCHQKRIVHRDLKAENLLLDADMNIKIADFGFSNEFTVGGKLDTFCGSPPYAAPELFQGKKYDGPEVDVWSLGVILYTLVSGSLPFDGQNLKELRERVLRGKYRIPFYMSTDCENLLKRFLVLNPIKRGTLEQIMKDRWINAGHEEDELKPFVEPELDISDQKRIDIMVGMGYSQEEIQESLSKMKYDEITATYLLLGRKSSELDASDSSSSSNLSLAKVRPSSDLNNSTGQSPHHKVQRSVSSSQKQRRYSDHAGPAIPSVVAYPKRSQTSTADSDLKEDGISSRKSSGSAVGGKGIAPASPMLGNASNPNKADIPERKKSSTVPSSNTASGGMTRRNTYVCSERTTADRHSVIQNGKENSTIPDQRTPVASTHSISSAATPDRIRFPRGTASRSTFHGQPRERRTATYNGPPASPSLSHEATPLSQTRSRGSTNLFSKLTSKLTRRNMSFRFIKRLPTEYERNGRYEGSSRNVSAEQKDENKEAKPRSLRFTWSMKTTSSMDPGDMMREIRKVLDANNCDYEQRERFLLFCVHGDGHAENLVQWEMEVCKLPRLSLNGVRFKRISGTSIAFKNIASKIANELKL
# Chain of Protein kinase C iota type (P41743 whole entry): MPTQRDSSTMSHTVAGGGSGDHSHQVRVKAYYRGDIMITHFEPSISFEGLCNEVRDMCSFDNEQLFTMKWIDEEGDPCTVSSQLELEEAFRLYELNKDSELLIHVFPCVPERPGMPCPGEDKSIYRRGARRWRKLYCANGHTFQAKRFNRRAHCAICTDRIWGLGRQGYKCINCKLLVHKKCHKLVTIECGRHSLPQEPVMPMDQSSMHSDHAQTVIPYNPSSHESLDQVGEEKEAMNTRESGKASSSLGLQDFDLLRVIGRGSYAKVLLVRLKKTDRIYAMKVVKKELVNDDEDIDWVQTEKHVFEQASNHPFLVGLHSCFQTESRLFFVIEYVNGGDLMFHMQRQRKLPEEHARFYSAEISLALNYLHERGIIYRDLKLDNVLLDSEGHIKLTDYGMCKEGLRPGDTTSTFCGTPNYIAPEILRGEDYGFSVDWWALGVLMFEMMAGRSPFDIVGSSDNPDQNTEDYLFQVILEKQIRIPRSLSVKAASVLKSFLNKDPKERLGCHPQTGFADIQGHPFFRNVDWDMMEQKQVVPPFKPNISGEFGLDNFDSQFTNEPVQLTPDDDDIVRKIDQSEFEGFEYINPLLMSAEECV
# Chain of Serine/threonine-protein kinase A-Raf (P10398 whole entry, the tested form may be a part): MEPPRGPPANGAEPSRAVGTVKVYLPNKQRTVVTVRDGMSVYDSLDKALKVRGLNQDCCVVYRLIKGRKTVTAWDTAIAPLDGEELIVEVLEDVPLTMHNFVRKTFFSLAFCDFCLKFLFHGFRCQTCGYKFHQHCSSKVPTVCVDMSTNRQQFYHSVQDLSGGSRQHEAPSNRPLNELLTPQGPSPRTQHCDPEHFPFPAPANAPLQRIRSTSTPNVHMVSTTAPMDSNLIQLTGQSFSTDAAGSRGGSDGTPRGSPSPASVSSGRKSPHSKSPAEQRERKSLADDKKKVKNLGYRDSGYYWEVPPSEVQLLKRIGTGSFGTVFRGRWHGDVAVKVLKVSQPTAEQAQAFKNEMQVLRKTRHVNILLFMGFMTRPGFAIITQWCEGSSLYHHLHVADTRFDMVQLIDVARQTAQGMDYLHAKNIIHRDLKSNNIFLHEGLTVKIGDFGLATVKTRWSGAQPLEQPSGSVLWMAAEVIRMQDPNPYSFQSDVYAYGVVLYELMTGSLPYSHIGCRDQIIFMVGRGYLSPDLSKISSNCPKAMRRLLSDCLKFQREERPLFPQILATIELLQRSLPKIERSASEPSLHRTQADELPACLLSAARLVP
# Chain of Microtubule-associated serine/threonine-protein kinase 3 (O60307 whole entry): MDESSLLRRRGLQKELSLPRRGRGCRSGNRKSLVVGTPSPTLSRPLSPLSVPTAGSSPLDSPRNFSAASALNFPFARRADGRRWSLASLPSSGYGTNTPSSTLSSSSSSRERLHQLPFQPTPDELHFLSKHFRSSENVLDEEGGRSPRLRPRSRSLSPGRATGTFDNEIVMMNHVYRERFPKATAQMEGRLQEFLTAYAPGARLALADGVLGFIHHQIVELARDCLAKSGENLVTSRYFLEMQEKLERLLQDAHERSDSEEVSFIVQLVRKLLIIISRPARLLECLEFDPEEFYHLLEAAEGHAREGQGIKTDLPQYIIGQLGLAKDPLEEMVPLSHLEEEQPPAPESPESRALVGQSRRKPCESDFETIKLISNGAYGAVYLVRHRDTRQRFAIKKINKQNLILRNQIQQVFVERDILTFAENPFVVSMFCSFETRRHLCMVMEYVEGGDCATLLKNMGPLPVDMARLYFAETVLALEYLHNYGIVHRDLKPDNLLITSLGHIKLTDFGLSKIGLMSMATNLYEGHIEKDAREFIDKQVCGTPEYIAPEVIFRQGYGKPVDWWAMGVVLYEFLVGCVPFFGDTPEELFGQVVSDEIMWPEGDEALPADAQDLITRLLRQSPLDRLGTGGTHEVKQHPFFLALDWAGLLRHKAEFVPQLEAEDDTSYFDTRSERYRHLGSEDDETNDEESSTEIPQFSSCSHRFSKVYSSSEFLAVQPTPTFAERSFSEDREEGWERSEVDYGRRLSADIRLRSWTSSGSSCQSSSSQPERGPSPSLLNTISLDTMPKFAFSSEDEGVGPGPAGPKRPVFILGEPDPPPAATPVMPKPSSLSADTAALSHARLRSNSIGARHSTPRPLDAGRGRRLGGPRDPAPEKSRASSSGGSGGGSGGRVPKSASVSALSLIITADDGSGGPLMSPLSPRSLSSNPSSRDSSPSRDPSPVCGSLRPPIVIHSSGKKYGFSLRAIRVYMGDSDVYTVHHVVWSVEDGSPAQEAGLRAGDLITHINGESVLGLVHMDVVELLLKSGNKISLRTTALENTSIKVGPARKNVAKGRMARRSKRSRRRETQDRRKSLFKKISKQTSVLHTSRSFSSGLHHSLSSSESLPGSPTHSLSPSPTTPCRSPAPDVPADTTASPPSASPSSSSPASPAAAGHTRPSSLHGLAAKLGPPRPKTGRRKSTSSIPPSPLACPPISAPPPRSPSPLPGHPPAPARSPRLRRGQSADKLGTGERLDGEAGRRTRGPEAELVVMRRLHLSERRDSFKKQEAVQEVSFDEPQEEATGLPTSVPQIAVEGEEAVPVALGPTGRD
smiles,measurement,setting,value
CCOc1cc(N2CCC(O)CC2)ccc1Nc1ncc2c(n1)N(C)c1ccccc1C(=O)N2C,IC50,[1],> 50 µM
same,IC50,[2],> 50 µM
same,inhibition,[3],0.3%
same,inhibition,[4],13.3%
same,inhibition,[5],-5.8%
same,IC50,[6],> 50 µM
same,IC50,[7],> 50 µM
same,IC50,[8],> 50 µM
same,inhibition,[9],-2.3%
